High-throughput results: PubChem BioAssay, several laboratories
Granule exo inh: lytic granule exocytosis inhibition. 0.66% of 360,000 active. AID 651702. inhibition, % at 10 µM. TALL-104 LAMP-1 surface exposure, flow cytometry; cells stimulated with thapsigargin and PMA;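 active = inhibition above about 55%, limit read from the data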
EBI2 block: EBI2 (human) antagonism; inhibition, % at 5 µM; 0.81% of 360,000 active; P32249; EBI2 beta-arrestin recruitment, luminescence, 7a,25-OHC stimulated; in the data active = inhibition above about 38%;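 note: enzyme fragment complementation signal reports receptor beta-arrestin coupling in cells; 0% = agonist plus DMSO wells and 100% = wells without agonist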
Target sequence (P32249 whole entry, looked up, the tested form may be a part): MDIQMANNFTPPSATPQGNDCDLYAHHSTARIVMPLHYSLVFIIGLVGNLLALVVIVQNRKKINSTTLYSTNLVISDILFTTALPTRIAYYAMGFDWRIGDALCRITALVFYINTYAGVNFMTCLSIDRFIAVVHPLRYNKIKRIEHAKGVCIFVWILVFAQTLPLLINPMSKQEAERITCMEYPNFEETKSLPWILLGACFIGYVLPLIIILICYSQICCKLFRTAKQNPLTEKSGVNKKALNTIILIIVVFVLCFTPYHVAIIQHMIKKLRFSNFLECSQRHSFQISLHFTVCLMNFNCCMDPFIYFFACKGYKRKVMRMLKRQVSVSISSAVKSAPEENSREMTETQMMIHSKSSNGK
MC4R antagonist: antagonists of human melanocortin 4 receptor (MC4R) | MC4R-expressing cells, MTII-stimulated cAMP, LANCE TR-FRET | P32245 | AID 540295 | inhibition, % at 6.5 µM | 0.48% of 360,000 active;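 active = inhibition above its plate's cutoff, the mean of tested wells on that plate plus 3 SD, cut at about 29% in these data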;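 note: 0% = Melanotan II alone and 100% = Melanotan II plus saturating MCL0020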
Target sequence (P32245 whole entry, looked up): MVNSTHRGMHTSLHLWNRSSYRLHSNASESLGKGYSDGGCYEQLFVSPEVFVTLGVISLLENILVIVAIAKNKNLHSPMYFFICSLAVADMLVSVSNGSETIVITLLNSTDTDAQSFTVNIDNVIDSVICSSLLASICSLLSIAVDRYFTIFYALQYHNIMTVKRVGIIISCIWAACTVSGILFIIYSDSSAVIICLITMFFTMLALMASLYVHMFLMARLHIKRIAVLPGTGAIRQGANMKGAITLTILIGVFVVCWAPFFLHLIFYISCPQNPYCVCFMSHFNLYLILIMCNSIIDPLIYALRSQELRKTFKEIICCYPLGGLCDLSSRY
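Assay system: U2OS-MC4R stable cell line; Also added: Melanotan II; Technique: Eu-cAMP/anti-cAMP TR-FRET, emission 671 nm; Times: 30-min compound, 1-h challenge, 1-h detection, room temperature.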
Myeloid diff MLP: myeloid differentiation induction. AID 624256. ER-HoxA9 myeloid progenitors, lysozyme-GFP differentiation, flow cytometry. calls only at 10 µM. 1% of 360,000 active;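 active = normalized GFP-positive differentiation at or above the plate's own cutoff, the solvent-only control mean plus 3 SD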;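 note: cells exposed to compound for four days before flow analysis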
MC4R barr agon: agonists of human melanocortin 4 receptor (MC4R) beta-arrestin. P32245. U2OS MC4R beta-arrestin complementation, luminescence; percent of melanotan II response, DMSO zero. activation, % at 8.9 µM. 0.98% of 360,000 active. AID 540308;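 active = activation above a per-plate cutoff, the mean activation of sample wells on that plate plus 3 SD, cut at about 8% in these data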
Myeloid diff CP1: myeloid differentiation induction; AID 651706; calls only; ER-HoxA9 myeloid progenitors, GFP/Mac1 double-positive flow; shares compounds with Myeloid diff MLP; 2% of 2,300 active;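 active = share of green or green-and-red cells above 9 and 9% in run 1 or 4 and 3% in run 2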
GFP autofluor: flagged as fluorescent in myeloid differentiation counter-screen | AID 651707 | shares compounds with Myeloid diff MLP | 7.4% of 2,300 active | fluorescence response, % (concentration not given with the values) | ER-HoxA9 myeloid progenitors, no estrogen, GFP autofluorescence flow cytometry; vehicle wells 0%, positive control 100%;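 active = over 5% cells positive for green fluorescent reporter, or over 2% positive for both it and APC stain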;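 note: range taken on the double positive population between DMSO and positive control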
* = called active by the depositor; i = inactive; ? = inconclusive; · = no result given; + = active, no number. Hits are enriched below; roughly 3.7% of the tested compounds scored in any of these assays.

SMILES | Granule exo inh | EBI2 block | MC4R antagonist | Myeloid diff MLP | MC4R barr agon | Myeloid diff CP1 | GFP autofluor
Cc1ccc(C(=O)Nc2cccc(C(=O)NC3CCCC3)c2)cc1 | -4.8 | -14.6 | 6.1 | i | -1.2 | · | ·
COC(=O)C1(C(=O)OC)C/C=C\CN(S(=O)(=O)c2ccccc2[N+](=O)[O-])CC1 | -5.7 | -9.8 | · | i | · | · | ·
CCCn1c2ccccc2c2cnn(CC(=O)NC3CCCC(C)C3C)c(=O)c21 (centres undefined) | 13.8 | 6.3 | -3.4 | i | 0.6 | · | ·
O=C(O)/C=C/c1ccc2ccccc2n1 | 0.8 | 0.8 | 10.0 | i | -1.7 | · | ·
COc1ccc(N2CC(O)=C(c3nc(-c4ccc(F)cc4)cs3)C2=N)cc1OC | 1.2 | 8.8 | 11.4 | i | -0.9 | · | ·
O=C(CSc1ccc2nc(-c3ccccc3)cn2n1)NCC1CCCO1 (centres undefined) | 0.2 | 5.8 | -5.0 | i | -0.1 | · | ·
Oc1nc(Nc2cccc(Cl)c2)sc1/C=C1\C=Nc2ccccc21 | 16.4 | 11.2 | -0.6 | i | 6.2 | · | ·
Cc1ccccc1CSCC(=O)NCc1ccco1 | -5.9 | -2.7 | -4.5 | i | 2.0 | · | ·
NC(Cc1ccc(Cl)cc1)c1csc(NC(=O)NCC2CCCCC2)n1 (centres undefined) | 13.5 | -18.8 | 7.9 | + | 8.5* | i | 1.0
O=C(O)c1ccc(Nc2ncnc3scc(-c4ccccc4)c23)cc1 | -1.2 | 10.8 | 11.2 | + | 0.2 | i | 0.5
COc1ccc(C2Nc3cccc4cccc(c34)N2)cc1 | 24.4 | -31.6 | 6.5 | i | -2.0 | · | ·
O=C(NCc1ccco1)c1ccc2c(c1)N(Cc1ccccc1)CCS2 | -2.7 | 10.0 | -2.7 | i | 0.8 | i | 0.9
CCc1cccc(C)c1NC(=O)C1CCN(c2nn3c(=O)cc(C)nc3s2)CC1 | 2.0 | -5.5 | 21.1 | ? | 1.2 | · | ·
CC(=O)N1CCc2c(sc(NC(=O)CS(=O)(=O)c3ccc(F)cc3)c2C(N)=O)C1 | -4.3 | 2.7 | 1.3 | i | -3.9 | · | ·
CCCS(=O)(=O)NC(=O)C1(C)CCCN(C(=O)c2c(OC)cccc2OC)C1 (centres undefined) | -4.2 | -17.6 | 13.7 | i | -0.3 | · | ·
COC(=O)c1cccc(C(=O)Nc2ccc(F)cc2)n1 | 3.7 | -0.4 | -5.4 | i | 0.0 | i | 0.0
O=C1C=C(O)CC2(CCCCC2)C1 | 5.9 | -4.1 | · | + | · | i | 0.0
O=C(N/N=C/c1ccc(-c2ccc([N+](=O)[O-])cc2)o1)c1cccnc1 | 1.6 | -2.9 | -21.9 | i | -2.1 | · | ·
CCCCN1C(N)=NC[C@@H]1Cc1ccc(O)cc1 | 3.6 | 0.0 | 2.9 | + | -1.3 | i | 0.6
COC(=O)c1ccccc1N1C(=O)C2C(C1=O)C1C=CC2C12CC2 (centres undefined) | -1.9 | -10.3 | -0.1 | + | -0.9 | i | 94.1*
COc1ccc(OC)c(NC(=O)c2ccc(Cl)cc2)c1 | -0.9 | 1.9 | -1.0 | i | 1.5 | · | ·
COCC(=O)Nc1c(C(=O)Nc2cccc(OC)c2)oc2ccccc12 | -4.9 | -15.3 | -0.7 | i | 1.6 | i | 0.0
Cc1ccc2c(c1)CCCN2C(=O)c1cc(C)on1 | 1.9 | -13.1 | 4.5 | i | -0.6 | · | ·
Cc1ccc2nc(-c3ccc(NC(=S)NC(=O)CC(C)C)cc3)sc2c1 | 6.9 | 16.7 | 1.7 | i | 0.4 | · | ·
Cc1ccc(S(=O)(=O)N(C)C[C@H]2Oc3c(NC(=O)Nc4cccc5ccccc45)cccc3C(=O)N([C@@H](C)CO)C[C@@H]2C)cc1 | 10.5 | 9.2 | 12.0 | i | -0.2 | i | 0.0
SMILES | Granule exo inh | EBI2 block | MC4R antagonist | Myeloid diff MLP | MC4R barr agon | Myeloid diff CP1 | GFP autofluor
CN(C)c1ccc(S(=O)(=O)N2CCC(Cc3ccccc3)CC2)cn1 | -2.3 | -1.1 | -5.7 | i | -0.5 | · | ·
CC(=O)N1CCN(C(=O)c2cccc(S(=O)(=O)Nc3c(C)n(C)n(-c4ccccc4)c3=O)c2)CC1 | -6.0 | 3.1 | 4.2 | i | -0.9 | · | ·
COc1ccc2[nH]c3nc(SCC(=O)NNC(=O)c4ccc(OC)c(OC)c4)nnc3c2c1 | 0.7 | -2.0 | 13.8 | i | -0.5 | i | 0.0
O=[N+]([O-])c1ccc(C[n+]2cccc3c4ccccc4ccc32)cc1 | -0.6 | -7.7 | 12.1 | i | 0.1 | + | 0.0
CSc1cccc(NC(=O)NCc2cccc(CNC(=O)Nc3cccc(SC)c3)c2)c1 | -0.4 | 10.8 | 11.9 | i | -2.7 | · | ·
O=C(N/N=C/c1ccncc1)c1ccccc1OCc1ccc(Br)cc1 | 83.4* | 9.6 | -0.5 | i | -1.1 | i | 0.0
CN1CCN(C(=O)/C=C/c2ccc3c(c2)OCO3)CC1 | -6.0 | 37.1 | 4.7 | i | -0.9 | · | ·
COc1ccc(C(=O)N(CC(=O)Nc2sc(C)c(C)c2C(N)=O)C2CCCC2)cc1 | ? | -0.4 | 15.8 | i | -0.7 | · | ·
Cc1nc(SCc2nc3ccc(Br)cc3[nH]2)c2oc3ccccc3c2n1 | 3.1 | 1.5 | -0.1 | i | -1.6 | · | ·
CC(NS(=O)(=O)c1ccc(Cl)cc1)C(=O)NCCC1=CCCCC1 (centres undefined) | 0.4 | 5.3 | 18.1 | i | 2.0 | · | ·
Cc1cc(N2CCN(C(=O)c3[nH]c(C(F)(F)F)nc3-c3ccccc3)CC2)c2ccccc2n1 | 1.9 | 2.4 | · | i | · | i | 82.1*
COc1cc(O)oc1C=Nc1ccccc1 | -3.8 | 0.4 | 10.7 | + | -0.2 | i | 0.3
CC[C@@]1(C(=O)OC)N[C@H](CN(C)S(=O)(=O)c2ccc(-c3ccccc3)cc2)[C@@H]2C(=O)N(C)C(=O)[C@@H]21 | -4.0 | 1.0 | 8.2 | i | 0.6 | i | 0.0
O=C(c1ccc([N+](=O)[O-])o1)N1CCN(c2nc3ccc(F)cc3s2)CC1 | -0.5 | -5.5 | 17.6 | i | -3.8 | i | 0.0
CC(C)(C)c1ccccc1NC(=O)c1cc(-c2ccncc2)nc2ccccc12 | -4.9 | 3.5 | 14.2 | i | -1.1 | i | 0.0
CCOc1ccc(Nc2oc(-c3ccco3)nc2C#N)cc1 | 0.8 | 1.0 | 9.4 | + | 2.1 | i | 0.3
Cc1ccc(-c2noc(CN(C(=O)CCN3C(=O)c4ccccc4C3=O)C(C)C)n2)cc1 | -1.0 | 1.3 | -0.2 | + | 4.1 | i | 0.5
CCOC(=O)C1=C(c2ccccc2)N=c2s/c(=C\c3cccc(O)c3)c(=O)n2C1c1cccs1 (centres undefined) | 9.3 | 20.3 | 23.2 | i | -3.6 | · | ·
Oc1ccc[n+](CCCCC[n+]2cccc(O)c2)c1 | 14.0 | 5.4 | 5.1 | i | -0.5 | · | ·
CCOC(=O)CC(=O)c1sc2c(c1N)c(=O)[nH]c(=O)n2-c1ccc(OC)cc1 | 3.9 | -10.5 | 6.0 | i | 0.5 | · | ·
